ChEMBL document CHEMBL3407388, “Synthesis, anticancer activity and molecular docking studies on a series of heterocyclic trans-cyanocombretastatin analogues as antitubulin agents” (2015)

Experiments:
Format in all cases: functional
NCI-H226 = experiment: Cytotoxicity against human NCI-H226 cells assessed as growth inhibition after 48 hrs by SRB assay; conditions: NCI-H226, 48 h
How it was run: (§1)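 NCI 60-cell panel; compounds passing a single-dose screen (10−5 M, 48 h) were tested at five 10-fold dilutions (10−4 to 10−8 M) with 48 h drug exposure. GI50 is the molar concentration giving 50% reduction in net cell growth relative to cell numbers on day 0.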

MDA-MB-435 = experiment: Cytotoxicity against human MDA-MB-435 cells assessed as growth inhibition after 48 hrs by SRB assay; conditions: MDA-MB-435, 48 h; how it was run: as §1
RPMI-8226 = experiment: Cytotoxicity against human RPMI8226 cells assessed as growth inhibition after 48 hrs by SRB assay; conditions: RPMI-8226, 48 h; how it was run: as §1
[1] = Cytotoxicity against human HCT116 cells assessed as growth inhibition after 48 hrs by SRB assay; conditions: HCT-116, 48 h; how it was run: as §1
KM12 = experiment: Cytotoxicity against human KM12 cells assessed as growth inhibition after 48 hrs by SRB assay; conditions: KM12, 48 h; how it was run: as §1
[2] = Cytotoxicity against human OVCAR8 cells assessed as growth inhibition after 48 hrs by SRB assay; conditions: OVCAR-8, 48 h; how it was run: as §1
CAKI-1 = experiment: Cytotoxicity against human Caki1 cells assessed as growth inhibition after 48 hrs by SRB assay; conditions: CAKI-1, 48 h; how it was run: as §1
SF-539 = experiment: Cytotoxicity against human SF539 cells assessed as growth inhibition after 48 hrs by SRB assay; conditions: SF-539, 48 h; how it was run: as §1
MOLT-4 = experiment: Cytotoxicity against human MOLT4 cells assessed as growth inhibition after 48 hrs by SRB assay; conditions: MOLT-4, 48 h; how it was run: as §1
MCF7 = experiment: Cytotoxicity against human MCF7 cells assessed as growth inhibition after 48 hrs by SRB assay; conditions: MCF7, 48 h; how it was run: as §1
[3] = Cytotoxicity against human HCT15 cells assessed as growth inhibition after 48 hrs by SRB assay; conditions: HCT-15, 48 h; how it was run: as §1
A498 = experiment: Cytotoxicity against human A498 cells assessed as growth inhibition after 48 hrs by SRB assay; conditions: A498, 48 h; how it was run: as §1
NCI-H23 = experiment: Cytotoxicity against human NCI-H23 cells assessed as growth inhibition after 48 hrs by SRB assay; conditions: NCI-H23, 48 h; how it was run: as §1
[4] = Cytotoxicity against human UACC62 cells assessed as growth inhibition after 48 hrs by SRB assay; conditions: UACC-62, 48 h
SN12C = experiment: Cytotoxicity against human SN12C cells assessed as growth inhibition after 48 hrs by SRB assay; how it was run: as §1
HT-29 = experiment: Cytotoxicity against human HT-29 cells assessed as growth inhibition after 48 hrs by SRB assay; conditions: HT-29, 48 h; how it was run: as §1
[5] = Cytotoxicity against human OVCAR5 cells assessed as growth inhibition after 48 hrs by SRB assay; conditions: OVCAR-5, 48 h; how it was run: as §1
[6] = Cytotoxicity against human OVCAR4 cells assessed as growth inhibition after 48 hrs by SRB assay; conditions: OVCAR-4, 48 h; how it was run: as §1
[7] = Cytotoxicity against human UO31 cells assessed as growth inhibition after 48 hrs by SRB assay; conditions: UO-31, 48 h
IGROV-1 = experiment: Cytotoxicity against human IGROV1 cells assessed as growth inhibition after 48 hrs by SRB assay; conditions: IGROV-1, 48 h; how it was run: as §1
SK-MEL-5 = experiment: Cytotoxicity against human SK-MEL-5 cells assessed as growth inhibition after 48 hrs by SRB assay; conditions: SK-MEL-5, 48 h; how it was run: as §1
MDA-MB-231 = experiment: Cytotoxicity against human MDA-MB-231 cells assessed as growth inhibition after 48 hrs by SRB assay; conditions: MDA-MB-231, 48 h; how it was run: as §1
[8] = Cytotoxicity against human NCI-ADR-RES cells assessed as growth inhibition after 48 hrs by SRB assay; how it was run: as §1
TK-10 = experiment: Cytotoxicity against human TK10 cells assessed as growth inhibition after 48 hrs by SRB assay; conditions: TK-10, 48 h
HL-60(TB) = experiment: Cytotoxicity against human HL-60(TB) cells assessed as growth inhibition after 48 hrs by SRB assay; conditions: HL-60, 48 h
How it was run: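 NCI 60-cell panel, leukemia subpanel. Five-dose screen at 10-fold dilutions from 10−4 to 10−8 M with 48 h drug exposure. GI50 is the molar concentration giving 50% reduction in net cell growth compared with cell numbers on day 0.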

U-251 = experiment: Cytotoxicity against human U251 cells assessed as growth inhibition after 48 hrs by SRB assay; conditions: U-251, 48 h
SK-OV-3 = experiment: Cytotoxicity against human SKOV3 cells assessed as growth inhibition after 48 hrs by SRB assay; conditions: SK-OV-3, 48 h; how it was run: as §1
[9] = Cytotoxicity against human OVCAR3 cells assessed as growth inhibition after 48 hrs by SRB assay; conditions: OVCAR-3, 48 h; how it was run: as §1
DU-145 = experiment: Cytotoxicity against human DU145 cells assessed as growth inhibition after 48 hrs by SRB assay; conditions: DU-145, 48 h; how it was run: as §1
786-0 = experiment: Cytotoxicity against human 786-0 cells assessed as growth inhibition after 48 hrs by SRB assay; conditions: 786-0, 48 h; how it was run: as §1
SW-620 = experiment: Cytotoxicity against human SW620 cells assessed as growth inhibition after 48 hrs by SRB assay; conditions: SW-620, 48 h
RXF 393 = experiment: Cytotoxicity against human RXF393 cells assessed as growth inhibition after 48 hrs by SRB assay; conditions: RXF 393, 48 h; how it was run: as §1
NCI-H460 = experiment: Cytotoxicity against human NCI-H460 cells assessed as growth inhibition after 48 hrs by SRB assay; conditions: NCI-H460, 48 h; how it was run: as §1
HCC 2998 = experiment: Cytotoxicity against human HCC2998 cells assessed as growth inhibition after 48 hrs by SRB assay; conditions: HCC 2998, 48 h; how it was run: as §1
[10] = Cytotoxicity against human PC3 cells assessed as growth inhibition after 48 hrs by SRB assay; conditions: PC-3, 48 h; how it was run: as §1
LOX IMVI = experiment: Cytotoxicity against human LOXIMVI cells assessed as growth inhibition after 48 hrs by SRB assay; how it was run: as §1
SNB-19 = experiment: Cytotoxicity against human SNB19 cells assessed as growth inhibition after 48 hrs by SRB assay; conditions: SNB-19, 48 h; how it was run: as §1
BT-549 = experiment: Cytotoxicity against human BT549 cells assessed as growth inhibition after 48 hrs by SRB assay; conditions: BT-549, 48 h; how it was run: as §1
SF-295 = experiment: Cytotoxicity against human SF295 cells assessed as growth inhibition after 48 hrs by SRB assay; conditions: SF-295, 48 h; how it was run: as §1
M14 = experiment: Cytotoxicity against human M14 cells assessed as growth inhibition after 48 hrs by SRB assay; conditions: M14, 48 h; how it was run: as §1
SNB-75 = experiment: Cytotoxicity against human SNB75 cells assessed as growth inhibition after 48 hrs by SRB assay; conditions: SNB-75, 48 h
COLO 205 = experiment: Cytotoxicity against human COLO205 cells assessed as growth inhibition after 48 hrs by SRB assay; conditions: COLO 205, 48 h; how it was run: as §1
SF-268 = experiment: Cytotoxicity against human SF268 cells assessed as growth inhibition after 48 hrs by SRB assay; conditions: SF-268, 48 h; how it was run: as §1

COc1cc(/C(C#N)=C/c2cc3ccccc3o2)cc(OC)c1OC
GI50 (NCI-H226): < 0.01 µM
GI50 (MDA-MB-435): < 0.01 µM
GI50 (RPMI-8226): 0.019 µM
GI50 [1]: < 0.01 µM
GI50 (KM12): < 0.01 µM
GI50 [2]: < 0.01 µM
GI50 (CAKI-1): < 0.01 µM
GI50 (SF-539): < 0.01 µM
GI50 (MOLT-4): 0.047 µM
GI50 (MCF7): 0.023 µM
GI50 [3]: < 0.01 µM
GI50 (A498): < 0.01 µM
GI50 (NCI-H23): < 0.01 µM
GI50 [4]: < 0.01 µM
GI50 (SN12C): < 0.01 µM
GI50 (HT-29): < 0.01 µM
GI50 [5]: 0.042 µM
GI50 [6]: 0.039 µM
GI50 [7]: 2.29 µM
GI50 (IGROV-1): 0.022 µM
GI50 (SK-MEL-5): < 0.01 µM
GI50 (MDA-MB-231): 0.028 µM
GI50 [8]: < 0.01 µM
GI50 (TK-10): 73.6 µM
GI50 (HL-60(TB)): < 0.01 µM
GI50 (U-251): < 0.01 µM
GI50 (SK-OV-3): < 0.01 µM
GI50 [9]: < 0.01 µM
GI50 (DU-145): < 0.01 µM
GI50 (786-0): < 0.01 µM
GI50 (SW-620): < 0.01 µM
GI50 (RXF 393): < 0.01 µM
GI50 (NCI-H460): < 0.01 µM
GI50 (HCC 2998): 0.01 µM
GI50 [10]: < 0.01 µM
GI50 (LOX IMVI): < 0.01 µM
GI50 (SNB-19): < 0.01 µM
GI50 (BT-549): 0.029 µM
GI50 (SF-295): < 0.01 µM
GI50 (M14): < 0.01 µM
GI50 (SNB-75): < 0.01 µM
GI50 (COLO 205): < 0.01 µM
GI50 (SF-268): 0.247 µM

COc1ccc(/C(C#N)=C/c2c[nH]c3ccccc23)cc1OC
GI50 (NCI-H226): 20.9 µM
GI50 (MDA-MB-435): 3.95 µM
GI50 (RPMI-8226): 3.96 µM
GI50 [1]: 35.5 µM
GI50 (KM12): 4.04 µM
GI50 [2]: 7.38 µM
GI50 (CAKI-1): 4.34 µM
GI50 (SF-539): 8.42 µM
GI50 (MOLT-4): 3.99 µM
GI50 (MCF7): 3.1 µM
GI50 [3]: 3.7 µM
GI50 (A498): 3.36 µM
GI50 (NCI-H23): 7.19 µM
GI50 [4]: 6.98 µM
GI50 (SN12C): 8.1 µM
GI50 (HT-29): 3.32 µM
GI50 [5]: > 100 µM
GI50 [6]: 22.1 µM
GI50 [7]: 14.3 µM
GI50 (IGROV-1): 21 µM
GI50 (SK-MEL-5): 4.27 µM
GI50 (MDA-MB-231): 7.18 µM
GI50 [8]: 1.7 µM
GI50 (TK-10): 13.2 µM
GI50 (HL-60(TB)): 4.57 µM
GI50 (U-251): 4.97 µM
GI50 (SK-OV-3): 11.9 µM
GI50 [9]: 5.68 µM
GI50 (DU-145): 22.6 µM
GI50 (786-0): 14.1 µM
GI50 (SW-620): 3.53 µM
GI50 (RXF 393): 4.48 µM
GI50 (NCI-H460): 4.51 µM
GI50 (HCC 2998): 12.6 µM
GI50 [10]: 7.85 µM
GI50 (LOX IMVI): 5.32 µM
GI50 (SNB-19): 24.2 µM
GI50 (BT-549): 5.38 µM
GI50 (SF-295): 4.92 µM
GI50 (M14): 3.75 µM
GI50 (SNB-75): 6.04 µM
GI50 (COLO 205): 5.31 µM
GI50 (SF-268): 18.9 µM

COc1cc(OC)cc(/C(C#N)=C/c2nc3ccccc3s2)c1
GI50 (NCI-H226): 4.11 µM
GI50 (MDA-MB-435): 0.199 µM
GI50 (RPMI-8226): 2.29 µM
GI50 [1]: 0.404 µM
GI50 (KM12): 2.01 µM
GI50 [2]: 3.13 µM
GI50 (CAKI-1): 0.482 µM
GI50 (SF-539): 1.68 µM
GI50 (MOLT-4): 3.38 µM
GI50 (MCF7): 0.399 µM
GI50 [3]: 0.414 µM
GI50 (A498): 0.417 µM
GI50 (NCI-H23): 2.84 µM
GI50 [4]: 0.755 µM
GI50 (SN12C): 4.68 µM
GI50 (HT-29): 0.438 µM
GI50 [5]: 4.85 µM
GI50 [6]: > 10 µM
GI50 [7]: 0.679 µM
GI50 (IGROV-1): 0.706 µM
GI50 (SK-MEL-5): 1.37 µM
GI50 (MDA-MB-231): 6.74 µM
GI50 [8]: 1.47 µM
GI50 (TK-10): 2.78 µM
GI50 (HL-60(TB)): 0.345 µM
GI50 (U-251): 1.91 µM
GI50 (SK-OV-3): 1.79 µM
GI50 [9]: 0.285 µM
GI50 (DU-145): 1.07 µM
GI50 (786-0): 2.44 µM
GI50 (SW-620): 0.343 µM
GI50 (RXF 393): 0.551 µM
GI50 (NCI-H460): 2.86 µM
GI50 (HCC 2998): 8.39 µM
GI50 [10]: 2.74 µM
GI50 (LOX IMVI): 1.84 µM
GI50 (SNB-19): > 10 µM
GI50 (BT-549): 3.45 µM
GI50 (SF-295): 2.46 µM
GI50 (M14): 1.21 µM
GI50 (SNB-75): 2.13 µM
GI50 (COLO 205): 0.574 µM
GI50 (SF-268): 3.09 µM
